Results of several laboratories.
Compare with care: the assays were run in different laboratories.
Organism: Salmonella enterica
Observed: microbial growth

With `C[C@H]1[C@H](NC(=O)/C(=N\OC(C)(C)C(=O)O)c2csc(N)n2)C(=O)N1S(=O)(=O)O` the MIC was no more than 0.03 µg/mL (agar dilution; TYPHI).
For `CC1=NN(CNc2ccc(Cl)cc2)C(=O)C1=NNn1c(-c2ccccc2)nc2ccccc2c1=O`, the MIC was 103 µM (broth dilution; PARATYPHI; 24 h).
With `CCCCCCCCCCCC(=O)OC[C@H]1O[C@@H](n2cc(C)c(=O)[nH]c2=O)C[C@@H]1OC(=O)c1ccc(C(C)(C)C)cc1` the MIC was 0.5 µg/mL (broth dilution; TYPHI).
The MIC of `CO[C@H]1O[C@H](COC(c2ccccc2)(c2ccccc2)c2ccccc2)[C@@H](OC(=O)c2ccc(C(C)(C)C)cc2)[C@H](OC(=O)c2ccc(C(C)(C)C)cc2)[C@H]1OC(=O)c1ccc(C(C)(C)C)cc1` is reported as 2 µg/mL (broth dilution; TYPHI).
`CO/N=C(\C(=O)N[C@@H]1C(=O)N2C(C(=O)O)=C(CSc3nc(=O)c(=O)[nH]n3C)CS[C@H]12)c1csc(N)n1` gave an MIC of 0.125 µg/mL (CHOLERAESUIS; 20 h, pH 5.5).
`CC1(C)S[C@@H]2[C@H](NC(=O)[C@H](N)c3ccccc3)C(=O)N2[C@H]1C(=O)O` gave an MIC of 32 µg/mL (broth dilution; PARATYPHI; 16 h).
The MIC of `CCN1CCN(c2cc3c(cc2F)c(=O)c(C(=O)O)cn3C2CC2)CC1` is reported as 0.0625 µg/mL (CHOLERAESUIS; 20 h, pH 7.2).
For `C[C@H]1COc2c(N3CCN(C)CC3)c(F)cc3c(=O)c(C(=O)O)cn1c23`, the MIC was no more than 0.03 µg/mL (agar dilution; TYPHI).
The MIC of `O=C1NN=C(N=Cc2ccc(O)cc2O)C1=NNn1c(-c2ccccc2)nc2ccccc2c1=O` is reported as 53.5 µM (broth dilution; PARATYPHI; 24 h).
`[H]/N=C(/N)N[C@H]1[C@H](O)[C@@H](O)[C@H](O[C@@H]2O[C@@H](C)[C@](O)(C=O)[C@H]2O[C@@H]2O[C@@H](CO)[C@H](O)[C@@H](O)[C@@H]2NC)[C@@H](N/C(N)=N\[H])[C@@H]1O` gave an MIC of 4100 µg/mL (CHOLERAESUIS; 20 h, pH 7).
`CC1=NN(CNc2ccccc2[N+](=O)[O-])C(=O)C1=NNn1c(-c2ccccc2)nc2ccccc2c1=O` gave an MIC of 50.4 µM (broth dilution; PARATYPHI; 24 h).
The MIC of `O=C(N[C@H](CO)[C@H](O)c1ccc([N+](=O)[O-])cc1)C(Cl)Cl` is reported as 2 µg/mL (CHOLERAESUIS; 20 h, pH 5.5).
With `CC(=O)NCN1N=C(C)C(=NNn2c(-c3ccccc3)nc3ccccc3c2=O)C1=O` the MIC was 59.9 µM (broth dilution; PARATYPHI; 24 h).
`CCn1cc(C(=O)O)c(=O)c2ccc(C)nc21` gave an MIC of 15.6 µg/mL (broth dilution; TYPHI; 24 h).
`CC1=NN(CNc2ccc(C(=O)O)cc2)C(=O)C1=NNn1c(-c2ccccc2)nc2ccccc2c1=O` gave an MIC of 50.5 µM (broth dilution; PARATYPHI; 24 h).
The MIC of `O=C(O)c1cn(C2CC2)c2cc(N3CCNCC3)c(F)cc2c1=O` is reported as 62.5 µg/mL (broth dilution; TYPHI; 24 h).
The MIC of `CS(=O)(=O)c1ccc([C@@H](O)[C@@H](CF)NC(=O)C(Cl)Cl)cc1` is reported as 4 µg/mL (CHOLERAESUIS; 20 h, pH 7).
The MIC of `CCCCCCCCCCCC(=O)OC[C@H]1O[C@@H](n2cc(C)c(=O)[nH]c2=O)C[C@@H]1O` is reported as 1 µg/mL (broth dilution; TYPHI).
The MIC of `CO/N=C(\C(=O)N[C@@H]1C(=O)N2C(C(=O)O)=C(CSC(=O)c3ccco3)CS[C@H]12)c1csc(N)n1` is reported as 1 µg/mL (ENTERITIDIS; 20 h, pH 5.5).
For `O=C1NN=C(N=Cc2ccccc2)C1=NNn1c(-c2ccccc2)nc2ccccc2c1=O`, the MIC was 114 µM (broth dilution; PARATYPHI; 24 h).
